Results on twelve compounds are retold here after ChEMBL document CHEMBL1144940 (J Med Chem, 2003).

One may read the EC50 as the concentration that produces a half-maximal response. One may read the Ki as a measure of affinity in units of concentration, obtained from inhibition or displacement. Lower therefore signals a stronger hold on the target.

For assay [1], the target named is T1, Melanocortin receptor 4 (Homo sapiens, UniProt P32245). Kind of assay: Intracellular cAMP accumulation in Melanocortin 4 receptor functional assay.
T1 sequence (P32245 whole entry): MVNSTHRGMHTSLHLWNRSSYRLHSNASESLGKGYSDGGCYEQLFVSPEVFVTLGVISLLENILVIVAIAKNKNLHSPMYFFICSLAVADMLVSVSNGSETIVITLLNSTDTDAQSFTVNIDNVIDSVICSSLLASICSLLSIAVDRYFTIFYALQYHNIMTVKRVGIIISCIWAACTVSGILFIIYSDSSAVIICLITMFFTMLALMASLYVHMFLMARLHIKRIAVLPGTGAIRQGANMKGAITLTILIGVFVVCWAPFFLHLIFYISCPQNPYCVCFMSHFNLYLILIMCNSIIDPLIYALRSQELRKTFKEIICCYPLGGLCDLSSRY
Assay [2] has as its target T2, Melanocortin receptor 5 (Homo sapiens, UniProt P33032). The assay can be described thus: Intracellular cAMP accumulation in human Melanocortin 5 receptor functional assay. Background: Changes in cAMP serve as a functional read-out for many G protein-coupled receptors.
The target in assay [3] is T1, Melanocortin receptor 4. Kind of assay: Binding affinity against Melanocortin 4 receptor by gamma-MCH displacement. Put shortly: (§1)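 Competition binding on intact HEK293 cells stably expressing the human receptor, seeded 50000 cells/well 48 h earlier. Lysates were gamma-counted. Ki came from competition curves; mean of duplicate experiments in triplicate.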
The target in assay [4] is T3, Melanocortin receptor 3 (Homo sapiens, UniProt P41968). Kind of assay: Intracellular cAMP accumulation in human Melanocortin 3 receptor functional assay.
T3 sequence (P41968 whole entry): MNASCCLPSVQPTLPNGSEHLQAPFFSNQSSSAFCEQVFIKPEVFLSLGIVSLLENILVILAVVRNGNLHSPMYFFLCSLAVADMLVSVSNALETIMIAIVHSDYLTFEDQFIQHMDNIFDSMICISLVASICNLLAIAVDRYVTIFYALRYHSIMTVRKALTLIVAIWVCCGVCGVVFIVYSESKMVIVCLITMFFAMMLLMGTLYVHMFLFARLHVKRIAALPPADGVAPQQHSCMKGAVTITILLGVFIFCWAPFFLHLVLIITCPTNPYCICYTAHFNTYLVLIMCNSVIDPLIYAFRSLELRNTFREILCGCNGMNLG
Assay [5] deals with T3, Melanocortin receptor 3. The assay can be described thus: Binding affinity against human Melanocortin 3 receptor by gamma-MCH displacement. Put shortly: as §1
Assay [6] concerns the target T2, Melanocortin receptor 5. Kind of assay: Binding affinity against human Melanocortin 5 receptor by gamma-MCH displacement. Put shortly: as §1
Assay [7] has as its target T1, Melanocortin receptor 4. Kind of assay: Agonist activity against human Melanocortin 4 receptor at 10 uM.

Bridge positions count the residues as written; N and C are the ends. Square brackets hold non-standard residues; d marks the D form. Peptide text beside a SMILES is read from it. Pen = CC(C)(S)[C@H](N)C(=O)O; Nle = CCCC[C@H](N)C(=O)O

T2 sequence (P33032 whole entry): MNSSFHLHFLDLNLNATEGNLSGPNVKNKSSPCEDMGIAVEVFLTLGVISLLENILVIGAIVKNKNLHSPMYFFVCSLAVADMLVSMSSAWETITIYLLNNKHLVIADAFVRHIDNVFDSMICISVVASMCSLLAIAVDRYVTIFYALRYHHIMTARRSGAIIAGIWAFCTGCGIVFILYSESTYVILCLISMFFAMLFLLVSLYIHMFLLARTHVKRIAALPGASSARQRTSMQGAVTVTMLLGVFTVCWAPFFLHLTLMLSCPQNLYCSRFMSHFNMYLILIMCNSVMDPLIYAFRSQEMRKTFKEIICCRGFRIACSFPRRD

For `CCCC[C@H](NC(=O)[C@@H](NC(=O)[C@@H](N)Cc1ccc(O)cc1)C(C)C)C(=O)N[C@@H]1CSSC[C@@H](C(=O)N[C@@H](CCCNC(=N)N)C(=O)N[C@@H](Cc2ccccc2)C(=O)NCC(N)=O)NC(=O)[C@H](Cc2c[nH]c3ccccc23)NC(=O)[C@H](CCCNC(=N)N)NC(=O)[C@H](Cc2ccccc2)NC(=O)[C@H](Cc2cnc[nH]2)NC1=O`, the EC50 at Melanocortin receptor 4 [1] was determined as 360 nM; on Melanocortin receptor 5 [2] it was 140 nM; at Melanocortin receptor 3 [4], 210 nM. Further, the inhibition constant (Ki) worked out at 1200 nM at Melanocortin receptor 4 [3], 1600 nM on Melanocortin receptor 3 [5] and 210 nM on Melanocortin receptor 5 [6].

Take `CCCC[C@H](NC(=O)[C@@H](NC(=O)[C@@H](N)Cc1ccc(O)cc1)C(C)C)C(=O)N[C@H]1CSSC[C@@H](C(=O)N[C@@H](CCCNC(=N)N)C(=O)N[C@@H](Cc2ccccc2)C(=O)NCC(N)=O)NC(=O)[C@H](Cc2c[nH]c3ccccc23)NC(=O)[C@H](CCCNC(=N)N)NC(=O)[C@H](Cc2ccccc2)NC(=O)[C@H](Cc2cnc[nH]2)NC1=O`: the EC50 on Melanocortin receptor 4 [1] is 170 nM; on Melanocortin receptor 5 [2] it was 3.2 nM; on Melanocortin receptor 3 [4], 4.2 nM. Also, the inhibition constant (Ki) at Melanocortin receptor 4 [3] was 2.5 nM; on Melanocortin receptor 3 [5], 6.8 nM; at Melanocortin receptor 5 [6] it was 27 nM.

In the case of `CC(C)[C@H](NC(=O)[C@@H](N)Cc1ccc(O)cc1)C(=O)N[C@@H]1C(=O)NCC(=O)N[C@@H](Cc2cnc[nH]2)C(=O)N[C@@H](Cc2ccccc2)C(=O)N[C@@H](CCCNC(=N)N)C(=O)N[C@@H](Cc2c[nH]c3ccccc23)C(=O)N[C@H](C(=O)N[C@@H](CCCNC(=N)N)C(=O)N[C@@H](Cc2ccccc2)C(=O)NCC(N)=O)CSSC1(C)C`, the EC50 was more than 10000 nM at Melanocortin receptor 4 [1], more than 10000 nM on Melanocortin receptor 5 [2] and 400 nM at Melanocortin receptor 3 [4]. Moreover, the Ki at Melanocortin receptor 4 [3] stood at 12 nM; on Melanocortin receptor 3 [5], 150 nM; on Melanocortin receptor 5 [6], 1700 nM.

At Melanocortin receptor 4 [7], `CCCC[C@H](NC(=O)[C@@H](NC(=O)[C@@H](N)Cc1ccc(O)cc1)C(C)C)C(=O)NCC(=O)N[C@@H](Cc1c[nH]cn1)C(=O)N[C@H](Cc1ccc2ccccc2c1)C(=O)N[C@@H](CCCN=C(N)N)C(=O)N[C@@H](Cc1c[nH]c2ccccc12)C(=O)N[C@@H](CC(=O)O)C(=O)N[C@@H](CCCN=C(N)N)C(=O)N[C@@H](Cc1ccccc1)C(=O)NCC(N)=O` showed an Activity of 100%. For the same compound, at Melanocortin receptor 3 [4], the EC50 is more than 10000 nM. The Ki at Melanocortin receptor 3 [5] amounted to 0.81 nM; on Melanocortin receptor 5 [6] it was 1 nM.

On to `CCCC[C@H](NC(=O)[C@@H](NC(=O)[C@@H](N)Cc1ccc(O)cc1)C(C)C)C(=O)N[C@H]1CSSC[C@H](C(=O)N[C@@H](CCCN=C(N)N)C(=O)N[C@@H](Cc2ccccc2)C(=O)NCC(N)=O)NC(=O)[C@H](Cc2c[nH]c3ccccc23)NC(=O)[C@H](CCCN=C(N)N)NC(=O)[C@H](Cc2ccccc2)NC(=O)[C@H](Cc2c[nH]cn2)NC1=O`, for which the concentration for a half-maximal effect (EC50) was 83 nM on Melanocortin receptor 4 [1], 270 nM on Melanocortin receptor 5 [2] and 39 nM on Melanocortin receptor 3 [4]. For the same compound, the inhibitory constant (Ki) was more than 10000 nM at Melanocortin receptor 4 [3], 240 nM at Melanocortin receptor 3 [5] and 220 nM on Melanocortin receptor 5 [6].

With `CC(C)[C@H](NC(=O)[C@@H](N)Cc1ccc(O)cc1)C(=O)N[C@H]1CSSC(C)(C)[C@@H](C(=O)N[C@@H](CCCNC(=N)N)C(=O)N[C@@H](Cc2ccccc2)C(=O)NCC(N)=O)NC(=O)[C@H](Cc2c[nH]c3ccccc23)NC(=O)[C@H](CCCNC(=N)N)NC(=O)[C@H](Cc2ccccc2)NC(=O)[C@H](Cc2cnc[nH]2)NC(=O)CNC1=O` (H-YVCGHFRW[Pen]RFG-NH2; disulfide 3-9), the half-maximal effective concentration (EC50) on Melanocortin receptor 4 [1], on Melanocortin receptor 5 [2] and on Melanocortin receptor 3 [4] was more than 10000 nM in each case. The Ki is more than 10000 nM at Melanocortin receptor 4 [3], 480 nM on Melanocortin receptor 3 [5] and 480 nM on Melanocortin receptor 5 [6].

For the compound `CCCC[C@H](NC(=O)[C@@H](NC(=O)[C@@H](N)Cc1ccc(O)cc1)C(C)C)C(=O)N[C@@H]1C(=O)N[C@@H](Cc2c[nH]cn2)C(=O)N[C@@H](Cc2ccccc2)C(=O)N[C@@H](CCCN=C(N)N)C(=O)N[C@@H](Cc2c[nH]c3ccccc23)C(=O)N[C@H](C(=O)N[C@@H](CCCN=C(N)N)C(=O)N[C@@H](Cc2ccccc2)C(=O)NCC(N)=O)CSSC1(C)C` (H-YV[Nle][Pen]HFRWCRFG-NH2; disulfide 4-9), the half-maximal effective concentration (EC50) amounted to 200 nM on Melanocortin receptor 4 [1], 74 nM at Melanocortin receptor 5 [2] and 19 nM at Melanocortin receptor 3 [4]. The Ki was more than 10000 nM at Melanocortin receptor 4 [3], 150 nM on Melanocortin receptor 3 [5] and 150 nM on Melanocortin receptor 5 [6].

For `CCCC[C@H](NC(=O)[C@@H](NC(=O)[C@@H](N)Cc1ccc(O)cc1)C(C)C)C(=O)N[C@H]1CC(=O)NCCCC[C@@H](C(=O)N[C@@H](CCCN=C(N)N)C(=O)N[C@@H](Cc2ccccc2)C(=O)NCC(N)=O)NC(=O)[C@H](Cc2c[nH]c3ccccc23)NC(=O)[C@H](CCCN=C(N)N)NC(=O)[C@H](Cc2ccccc2)NC(=O)[C@H](Cc2c[nH]cn2)NC1=O`, the 50% effective concentration (EC50) at Melanocortin receptor 4 [1] was determined as 340 nM; at Melanocortin receptor 5 [2], 200 nM; on Melanocortin receptor 3 [4], 240 nM. The Ki on Melanocortin receptor 4 [3] came to 9.6 nM; on Melanocortin receptor 3 [5] it was 5.5 nM; at Melanocortin receptor 5 [6], 8.8 nM.

For `CC(C)[C@H](NC(=O)[C@@H](N)Cc1ccc(O)cc1)C(=O)N[C@H]1CSSC[C@@H](C(=O)N[C@@H](CCCN=C(N)N)C(=O)N[C@@H](Cc2ccccc2)C(=O)NCC(N)=O)NC(=O)[C@H](Cc2c[nH]c3ccccc23)NC(=O)[C@H](CCCN=C(N)N)NC(=O)[C@H](Cc2ccccc2)NC(=O)[C@H](Cc2c[nH]cn2)NC(=O)CNC1=O`, the half-maximal effective concentration (EC50) at Melanocortin receptor 4 [1] came to 9 nM; on Melanocortin receptor 5 [2] it was 450 nM; at Melanocortin receptor 3 [4], 36 nM. Also, the values for the Ki on Melanocortin receptor 4 [3], on Melanocortin receptor 3 [5] and on Melanocortin receptor 5 [6] were 22 nM, 68 nM and 210 nM, respectively.

Compound `CCCC[C@H](NC(=O)[C@@H](NC(=O)[C@@H](N)Cc1ccc(O)cc1)C(C)C)C(=O)NCC(=O)N[C@@H](Cc1c[nH]cn1)C(=O)N[C@@H](Cc1ccccc1)C(=O)N[C@@H](CCCN=C(N)N)C(=O)N[C@@H](Cc1c[nH]c2ccccc12)C(=O)N[C@@H](CC(=O)O)C(=O)N[C@@H](CCCN=C(N)N)C(=O)N[C@@H](Cc1ccccc1)C(=O)NCC(N)=O` displayed an Activity at Melanocortin receptor 4 [7] of 105%. The affinity at Melanocortin receptor 4 [3] corresponds to a Ki of 62 nM.

On to `CC(C)[C@H](NC(=O)[C@@H](N)Cc1ccc(O)cc1)C(=O)N[C@H]1CSSC[C@H](C(=O)N[C@@H](CCCN=C(N)N)C(=O)N[C@@H](Cc2ccccc2)C(=O)NCC(N)=O)NC(=O)[C@H](Cc2c[nH]c3ccccc23)NC(=O)[C@H](CCCN=C(N)N)NC(=O)[C@H](Cc2ccccc2)NC(=O)[C@H](Cc2c[nH]cn2)NC(=O)CNC1=O`, for which the concentration giving a half-maximal response (EC50) at Melanocortin receptor 4 [1], at Melanocortin receptor 5 [2] and on Melanocortin receptor 3 [4] was more than 10000 nM throughout. For the same compound, the Ki is more than 10000 nM at Melanocortin receptor 4 [3], more than 10000 nM on Melanocortin receptor 3 [5] and more than 3900 nM at Melanocortin receptor 5 [6].

`CCCC[C@H](NC(=O)[C@@H](NC(=O)[C@@H](N)Cc1ccc(O)cc1)C(C)C)C(=O)NCC(=O)NC(C)(C)C(=O)N[C@@H](Cc1ccccc1)C(=O)N[C@@H](CCCN=C(N)N)C(=O)N[C@H](Cc1ccc2ccccc2c1)C(=O)N[C@@H](CC(=O)O)C(=O)N[C@@H](CCCN=C(N)N)C(=O)N[C@@H](Cc1ccccc1)C(=O)NCC(N)=O`: the EC50 at Melanocortin receptor 4 [1] was more than 10000 nM; at Melanocortin receptor 5 [2], 1.8 nM; on Melanocortin receptor 3 [4], more than 10000 nM. Further, the inhibitory constant (Ki) turned out to be 4800 nM on Melanocortin receptor 4 [3], 3400 nM at Melanocortin receptor 3 [5] and 120 nM on Melanocortin receptor 5 [6].
